Results reported in ChEMBL document CHEMBL1667736, “Tirucallane triterpenoids from Cornus walteri” (J Nat Prod, 2011).

Experiments:
Format in all cases: functional, cell-based
SK-MEL-2 = test: Cytotoxicity against human SK-MEL-2 cells by SRB assay
In short: (§1)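 Sulforhodamine B (SRB) cytotoxicity assay on cultured human cancer lines: A549 (non-small cell lung adenocarcinoma), SK-OV-3 (ovarian), SK-MEL-2 (skin melanoma), XF498 (CNS). Assays were run at the Korea Research Institute of Chemical Technology. Etoposide served as positive control. Potency is expressed as IC50 in µM.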

SK-OV-3 = test: Cytotoxicity against human SKOV3 cells by SRB assay; in short: as §1
A549 = test: Cytotoxicity against human A549 cells by SRB assay; in short: as §1
XF498 = test: Cytotoxicity against human XF498 cells by SRB assay; in short: as §1

Compound | IC50 (SK-MEL-2) | IC50 (SK-OV-3) | IC50 (A549) | IC50 (XF498)
COc1cc([C@@H]2c3cc4c(cc3[C@@H](O[C@@H]3O[C@@H]5CO[C@@H](C)O[C@H]5[C@H](O)[C@H]3O)[C@H]3COC(=O)[C@H]23)OCO4)cc(OC)c1O [ETOPOSIDE] | 1.17 µM | 1.81 µM | 1.85 µM | 1.72 µM
COC(C)(C)/C=C/C[C@H](C)[C@@H]1CC[C@]2(C)[C@@H]3CCC4C(C)(C)[C@@H](O)CC[C@]4(C)[C@H]3CC[C@@]12C (stereo not given in full) [CORNUSALTERIN C] | 11.9 µM | 16.5 µM | 23.6 µM | 17.6 µM
COC(C)(C)/C=C/C[C@H](C)[C@@H]1CC[C@]2(C)C3=CCC4C(C)(C)[C@@H](O)CC[C@]4(C)[C@H]3CC[C@@]12C (stereo not given in full) [CORNUSALTERIN A] | 12.1 µM | 12.5 µM | 22.2 µM | 17.4 µM
C=C(C)/C=C/C[C@H](C)[C@@H]1CC[C@]2(C)C3=CCC4C(C)(C)C(=O)CC[C@]4(C)[C@H]3CC[C@@]12C (stereo not given in full) [CORNUSALTERIN D] | 12.7 µM | 14.5 µM | 26.9 µM | 17.8 µM
CC(C)CCC[C@H](C)[C@@H]1CC[C@]2(C)C3=CCC4C(C)(C)C=CC(=O)[C@]4(C)[C@H]3CC[C@@]12C (stereo not given in full) [CORNUSALTERIN F] | 21.4 µM | 27.3 µM | 27 µM | 24.6 µM
CC(C)=C[C@H]1C[C@@H]([C@@H]2CC[C@]3(C)C4=CCC5C(C)(C)C(=O)CC[C@]5(C)[C@H]4CC[C@@]23C)CO1 (stereo not given in full) [DEOXYFLINDISSONE] | 6.07 µM | 3.64 µM | 4.02 µM | 5.1 µM
CO[C@H](C=C(C)C)C[C@H](C)[C@@H]1CC[C@]2(C)C3=CCC4C(C)(C)C(=O)CC[C@]4(C)[C@H]3CC[C@@]12C (stereo not given in full) [CORNUSALTERIN H] | 17.7 µM | 21.4 µM | 28.5 µM | 18.6 µM
COC(C)(C)/C=C/C[C@H](C)[C@@H]1CC[C@]2(C)[C@@H]3CCC4C(C)(C)C(=O)CC[C@]4(C)[C@H]3CC[C@@]12C (stereo not given in full) [CORNUSALTERIN B] | 18 µM | 19.2 µM | 28.8 µM | 28.7 µM
CC(C)CCC[C@H](C)[C@@H]1CC[C@]2(C)C3=CCC4C(C)(C)C(=O)C=C[C@]4(C)[C@H]3CC[C@@]12C (stereo not given in full) [CORNUSALTERIN E] | 12.5 µM | 14.1 µM | 18.4 µM | 13.1 µM
CO[C@@H](C=C(C)C)C[C@H](C)[C@@H]1CC[C@]2(C)C3=CCC4C(C)(C)[C@@H](O)CC[C@]4(C)[C@H]3CC[C@@]12C (stereo not given in full) [CORNUSALTERIN J] | 12.3 µM | 17.8 µM | 25.4 µM | 18.2 µM
CO[C@H](C=C(C)C)C[C@H](C)[C@@H]1CC[C@]2(C)C3=CCC4C(C)(C)C(=O)CC[C@]4(C)C3=CC[C@@]12C (stereo not given in full) [CORNUSALTERIN I] | 10.4 µM | 13.5 µM | 17.6 µM | 12.3 µM
CC(C)=C[C@@H]1C[C@@H]([C@@H]2CC[C@]3(C)C4=CCC5C(C)(C)C(=O)CC[C@]5(C)[C@H]4CC[C@@]23C)CO1 (stereo not given in full) [CORNUSALTERIN L] | 4.73 µM | 3.82 µM | 4.29 µM | 5.81 µM
CO[C@@H](C=C(C)C)C[C@H](C)[C@@H]1CC[C@]2(C)C3=CCC4C(C)(C)C(=O)CC[C@]4(C)[C@H]3CC[C@@]12C (stereo not given in full) [CORNUSALTERIN G] | 18 µM | 26.9 µM | 29.9 µM | 20.5 µM
COC(C)(C)/C=C/C[C@H](C)[C@@H]1CC[C@]2(C)C3=CCC4C(C)(C)C(=O)CC[C@]4(C)[C@H]3CC[C@@]12C (stereo partly drawn) [(-)-LEUCOPHYLLONE] | 21.2 µM | 18 µM | 24.9 µM | 18.2 µM
CC(C)CCC[C@H](C)[C@@H]1CC[C@]2(C)[C@@H]3CC=C4C(C)(C)C(=O)C[C@@H](O)[C@]4(C)[C@H]3CC[C@@]12C [CORNUSALTERIN K] | 12.4 µM | 12.8 µM | 11.7 µM | 12 µM
